This passage reports Activity results from ChEMBL document CHEMBL1147883, “Design, synthesis, and biological evaluation of substituted-N-(thieno[2,3-b]pyridin-3-yl)-guanidines, N-(1H-pyrrolo[2,3-b]pyridin-3-yl)-guanidines, and N-(1H-indol-3-yl)-guanidines” (2007).

Assay type in all cases: functional, Rattus norvegicus
The nature of assay [1]: Insulinotropic activity in RIN5F cells assessed as stimulation of glucose-dependent insulin secretion per ug of protein at 1 uM. Summed up:
(§1)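 Seeded at 0.2×10^6 cells/well, grown overnight to 80% confluence. PBS wash, then 40 min preincubation in Krebs-Ringer Hepes buffer (1.1 mM glucose, 0.5% BSA, pH 7.4). Supernatant insulin measured by rat insulin ELISA and normalized to total protein (pg/µg/h). n = 3, mean ± SD.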

Assay [2] can be described thus: Insulinotropic activity in RIN5F cells assessed as stimulation of glucose-dependent insulin secretion per microgram of protein at 10 uM. Summed up: as §1
Assay [3] can be described thus: Insulinotropic activity in RIN5F cells assessed as stimulation of glucose-dependent insulin secretion per ug of protein at 0.1 uM. The method, boiled down: as §1

With `CCc1[nH]c2ccc(Cl)cc2c1NC(=N)N`, the Activity in assay [1] came to 19.5 pg/h; in assay [2], 35.2 pg/h; in assay [3], 15.8 pg/h.
With `N=C(N)Nc1c(Cc2ccccc2)[nH]c2ccccc12`, the Activity in assay [1] was 13.1 pg/h; in assay [2], 15.1 pg/h; in assay [3], 11.1 pg/h.
With `N=C(N)Nc1c(-c2ccccc2)[nH]c2ncccc12`, the results for the Activity in assay [1], in assay [2] and in assay [3] were 15.5 pg/h, 28.5 pg/h and 11.5 pg/h, respectively.
The like results for `CCc1[nH]c2ncc(Cl)cc2c1NC(=N)N` were, in that order, 18.1 pg/h, 33.1 pg/h and 15.1 pg/h.
For `N=C(N)Nc1c(-c2ccccc2)[nH]c2ncc(Cl)cc12`, the Activity came out at 18.1 pg/h in assay [1], 33.1 pg/h in assay [2] and 15.2 pg/h in assay [3].
The like results for `N=C(N)Nc1c(C2CCCCC2)[nH]c2ncc(Cl)cc12` were, in that order, 13.1 pg/h, 15.1 pg/h and 10.8 pg/h.
For the compound `N=C(N)Nc1c(Cc2ccccc2)[nH]c2ncc(Cl)cc12`, the Activity in assay [1] worked out at 12.9 pg/h; in assay [2], 15 pg/h; in assay [3], 10.9 pg/h.
For `CCc1sc2ncccc2c1NC(=N)N`, in that order: 12.6 pg/h, 14.6 pg/h and 10.6 pg/h.
Take `CCc1sc2ncc(Cl)cc2c1NC(=N)N`: the Activity in assay [1] was found to be 17.8 pg/h; in assay [2] it was 31.5 pg/h; in assay [3], 14.8 pg/h.
For the compound `N=C(N)Nc1c(Cc2ccccc2)sc2ncc(Cl)cc12`, the Activity in assay [1] is 12.6 pg/h; in assay [2], 14.5 pg/h; in assay [3] it was 10.6 pg/h.
Turning to `N=C(N)Nc1c[nH]c2ncccc12`, the Activity was 12.5 pg/h in assay [1], 14.5 pg/h in assay [2] and 10.5 pg/h in assay [3].
As for `N=C(N)Nc1csc2ncc(Cl)cc12`, the Activity in assay [1] came out at 12.2 pg/h; in assay [2], 14.2 pg/h; in assay [3], 10.2 pg/h.
As to `Cc1[nH]c2ncc(Cl)cc2c1NC(=N)N`, the figures for the Activity in assay [1], in assay [2] and in assay [3] were 19.1 pg/h, 35.1 pg/h and 15.5 pg/h, respectively.
Regarding `Cc1sc2ncccc2c1NC(=N)N`, the Activity was determined as 15.1 pg/h in assay [1], 29.1 pg/h in assay [2] and 11.1 pg/h in assay [3].
With `Cc1[nH]c2ccc(Cl)cc2c1C1=NCCN1`, the results for the Activity in assay [1], in assay [2] and in assay [3] were 20.6 pg/h, 36.4 pg/h and 16.4 pg/h, respectively.
The like results for `Cc1[nH]c2ccc(Cl)cc2c1NC(=N)N` were, in that order, 20.1 pg/h, 36 pg/h and 16.1 pg/h.
The like results for `N=C(N)Nc1c(-c2ccccc2)[nH]c2ccccc12` were, in that order, 16.1 pg/h, 29.1 pg/h and 12.1 pg/h.
As for `N=C(N)Nc1c(C2CCCCC2)[nH]c2ccccc12`, the Activity in assay [1] is 13.1 pg/h; in assay [2] it was 15.1 pg/h; in assay [3], 10.9 pg/h.
As for `N=C(N)Nc1c(C2CCCCC2)[nH]c2ccc(Cl)cc12`, the values for the Activity in assay [1], in assay [2] and in assay [3] were 13.2 pg/h, 15.9 pg/h and 11.2 pg/h, respectively.
As for `N=C(N)Nc1c(Cc2ccccc2)[nH]c2ccc(Cl)cc12`, the Activity came to 13.2 pg/h in assay [1], 15.4 pg/h in assay [2] and 11.2 pg/h in assay [3].
For `N=C(N)Nc1c[nH]c2ccc(Cl)cc12`, in that order: 13.2 pg/h, 15.5 pg/h and 11.1 pg/h.
The like results for `CCc1[nH]c2ccccc2c1NC(=N)N` were, in that order, 13.4 pg/h, 16.1 pg/h and 11.1 pg/h.
For `N=C(N)Nc1c(-c2ccccc2)[nH]c2ccc(Cl)cc12`, in that order: 19.5 pg/h, 35.5 pg/h and 15.9 pg/h.
As for `N=C(N)Nc1c[nH]c2ccccc12`, the Activity in assay [1] was determined as 13 pg/h; in assay [2], 15 pg/h; in assay [3], 10.9 pg/h.
With `Cc1sc2ncc(Cl)cc2c1NC(=N)N`, the Activity in assay [1] was 18.1 pg/h; in assay [2] it was 32.1 pg/h; in assay [3] it was 15.1 pg/h.
`N=C(N)Nc1c(Cc2ccccc2)[nH]c2ncccc12`: the Activity in assay [1] amounted to 12.6 pg/h; in assay [2], 14.9 pg/h; in assay [3], 10.9 pg/h.
The like results for `N=C(N)Nc1c(-c2ccccc2)sc2ncccc12` were, in that order, 15.1 pg/h, 27.9 pg/h and 11.1 pg/h.
For `N=C(N)Nc1c(C2CCCCC2)sc2ncccc12`, in that order: 12.1 pg/h, 14.1 pg/h and 10.1 pg/h.
Take `N=C(N)Nc1c(C2CCCCC2)sc2ncc(Cl)cc12`: the figures for the Activity in assay [1], in assay [2] and in assay [3] were 12.5 pg/h, 14.5 pg/h and 10.5 pg/h, respectively.
Take `N=C(N)Nc1c(Cc2ccccc2)sc2ncccc12`: the Activity in assay [1] was determined as 12.5 pg/h; in assay [2], 14.5 pg/h; in assay [3], 10.5 pg/h.
Turning to `Cc1[nH]c2ncccc2c1NC(=N)N`, the results for the Activity in assay [1], in assay [2] and in assay [3] were 15.5 pg/h, 29.5 pg/h and 11.5 pg/h, respectively.
For the compound `Cc1[nH]c2ccccc2c1NC(=N)N`, the Activity in assay [1] was determined as 16.1 pg/h; in assay [2], 30.1 pg/h; in assay [3], 12.1 pg/h.
For `N=C(N)Nc1csc2ncccc12`, in that order: 12.1 pg/h, 14.1 pg/h and 10.1 pg/h.
The like results for `N=C(N)Nc1c(C2CCCCC2)[nH]c2ncccc12` were, in that order, 12.5 pg/h, 14.5 pg/h and 10.2 pg/h.
Take `CCc1[nH]c2ncccc2c1NC(=N)N`: the values for the Activity in assay [1], in assay [2] and in assay [3] were 13 pg/h, 15 pg/h and 10.8 pg/h, respectively.
Turning to `N=C(N)Nc1c[nH]c2ncc(Cl)cc12`, the Activity in assay [1] is 12.5 pg/h; in assay [2] it was 14.6 pg/h; in assay [3], 10.5 pg/h.
As for `N=C(N)Nc1c(-c2ccccc2)sc2ncc(Cl)cc12`, the results for the Activity in assay [1], in assay [2] and in assay [3] were 17.8 pg/h, 31.6 pg/h and 14.9 pg/h, respectively.
For the compound `CCCCNC(=O)NS(=O)(=O)c1ccc(C)cc1` [TOLBUTAMIDE], the Activity in assay [1] worked out at 27.1 pg/h; in assay [3], 19.9 pg/h.
